In ChEMBL document CHEMBL1147785, “Novel peptidomimetic cysteine protease inhibitors as potential antimalarial agents” (J Med Chem, 2006) one finds IC50 and Activity data, which are given here for eleven molecules.

Each structure is given as a SMILES string. pIC50: −log10 of the molar value. Calls of active or inactive are those of the source. The rule behind the calls is not given here. Residues, ends and D or L forms follow the SMILES beside them. *: point of attachment. Cbz = O=C(OCc1ccccc1)*

One assay has as its target T1, Falcipain 2B (Plasmodium falciparum, UniProt Q3HTL5).
T1 sequence (Q3HTL5 whole entry): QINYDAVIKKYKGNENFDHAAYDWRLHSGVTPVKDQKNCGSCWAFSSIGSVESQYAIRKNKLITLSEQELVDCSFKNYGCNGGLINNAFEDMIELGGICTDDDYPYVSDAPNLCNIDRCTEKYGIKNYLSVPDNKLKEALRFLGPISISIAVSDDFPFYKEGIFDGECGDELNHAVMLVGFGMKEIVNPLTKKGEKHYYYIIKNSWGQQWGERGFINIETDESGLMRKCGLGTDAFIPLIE
Description: Inhibition of Plasmodium falciparum recombinant FP2B fused with maltose binding protein. The gist of the method: (§1)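 Recombinant enzyme expressed in E. coli as a maltose binding protein fusion. Fluorescence assay using the fluorogenic substrate Z-Leu-Arg-AMC, with inhibitor at various concentrations. Hydrolysis rate was compared with DMSO-only negative controls and with positive controls containing a standard papain-family cysteine protease aldehyde inhibitor. Results are given as IC50.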

A further assay has as its target Caspase-8 (Homo sapiens) (UniProt Q14790). The assay can be described thus: Inhibition of human recombinant caspase8 upto 50 uM.
The next assay has as its target T2, Falcipain 2 (Plasmodium falciparum, UniProt Q9N6S8).
T2 sequence (Q9N6S8 whole entry): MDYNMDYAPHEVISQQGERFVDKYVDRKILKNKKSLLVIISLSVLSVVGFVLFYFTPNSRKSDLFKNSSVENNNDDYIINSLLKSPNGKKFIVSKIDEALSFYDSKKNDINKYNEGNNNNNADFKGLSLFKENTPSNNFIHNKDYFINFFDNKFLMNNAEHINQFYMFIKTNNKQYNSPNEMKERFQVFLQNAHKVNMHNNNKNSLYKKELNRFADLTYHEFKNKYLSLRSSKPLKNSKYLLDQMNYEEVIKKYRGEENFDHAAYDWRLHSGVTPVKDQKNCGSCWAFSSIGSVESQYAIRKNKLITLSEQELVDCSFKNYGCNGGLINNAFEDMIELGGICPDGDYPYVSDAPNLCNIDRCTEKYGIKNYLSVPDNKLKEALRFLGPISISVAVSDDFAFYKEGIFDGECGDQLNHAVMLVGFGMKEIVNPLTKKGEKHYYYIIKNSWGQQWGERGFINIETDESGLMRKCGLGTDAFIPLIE
The assay can be described thus: Inhibition of Plasmodium falciparum recombinant FP2A fused with maltose binding protein. The gist of the method: as §1

For a further assay, the target named is T3, Caspase-9 (Homo sapiens) (UniProt P55211).
T3 sequence (whole entry): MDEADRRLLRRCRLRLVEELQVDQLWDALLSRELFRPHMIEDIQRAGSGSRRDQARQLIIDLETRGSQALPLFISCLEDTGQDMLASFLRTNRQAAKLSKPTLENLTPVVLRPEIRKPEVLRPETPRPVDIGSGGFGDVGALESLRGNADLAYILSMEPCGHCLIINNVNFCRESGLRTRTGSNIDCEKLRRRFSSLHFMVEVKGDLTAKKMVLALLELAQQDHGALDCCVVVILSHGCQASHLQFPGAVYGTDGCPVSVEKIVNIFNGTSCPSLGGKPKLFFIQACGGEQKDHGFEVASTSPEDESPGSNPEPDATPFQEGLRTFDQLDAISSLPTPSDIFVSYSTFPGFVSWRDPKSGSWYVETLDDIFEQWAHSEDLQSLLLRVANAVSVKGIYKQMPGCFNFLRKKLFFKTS
Description: Inhibition of human recombinant caspase9 upto 50 uM.

Caspase-8 (Homo sapiens), sequence (Q14790 217-374 limits assumed): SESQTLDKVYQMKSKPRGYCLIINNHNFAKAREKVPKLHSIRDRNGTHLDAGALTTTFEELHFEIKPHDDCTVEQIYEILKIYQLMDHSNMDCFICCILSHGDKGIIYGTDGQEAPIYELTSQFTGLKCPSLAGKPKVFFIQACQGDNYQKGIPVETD
Caspase-8 (Homo sapiens), sequence (Q14790 385-479 limits assumed): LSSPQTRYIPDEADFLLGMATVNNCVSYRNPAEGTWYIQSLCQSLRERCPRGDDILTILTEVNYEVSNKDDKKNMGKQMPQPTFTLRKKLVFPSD

As to `O=C(CN1C(=O)[C@@H](COC(=O)Nc2ccccc2)N=C(c2ccccc2)c2ccccc21)N[C@H]1CC(=O)OC1O` (some centres undefined), the pIC50 (as a rule, the IC50 on a negative log10 scale, so that one unit is a factor of ten) on Falcipain 2B is 4.70; on Falcipain 2, 4.67. Further, the outcome on Caspase-8 (Homo sapiens) and at Caspase-9 (Homo sapiens) was inactive.
Regarding `O=C(CN1C(=O)[C@@H](COC(=O)Nc2c(F)cc(F)cc2Br)N=C(c2ccccc2)c2ccccc21)N[C@H]1CC(=O)OC1O` (some centres undefined), the negative logarithm of the IC50 (pIC50) is 4.67 on Falcipain 2B and 4.72 on Falcipain 2. Also, the result on Caspase-8 (Homo sapiens) and on Caspase-9 (Homo sapiens) was inactive.
In the case of `Cc1cc(Cl)ccc1NC(=O)OC[C@H]1N=C(c2ccccc2)c2ccccc2N(CC(=O)N[C@H]2CC(=O)OC2O)C1=O` (some centres undefined), the figures for the pIC50 on Falcipain 2B and at Falcipain 2 were 4.95 and 5.08, respectively. The outcome at Caspase-8 (Homo sapiens) and at Caspase-9 (Homo sapiens) was inactive.
Consider `O=C(CN1C(=O)[C@H](COC(=O)Nc2ccc(Cl)cc2C(F)(F)F)N=C(c2ccccc2)c2ccccc21)N[C@H]1CC(=O)OC1O` (some centres undefined), for which the pIC50 was 4.71 on Falcipain 2B and 4.99 on Falcipain 2. In addition, the result on Caspase-8 (Homo sapiens) and on Caspase-9 (Homo sapiens) was inactive.
Regarding `O=C(CN1C(=O)[C@@H](COC(=O)Nc2ccc(F)cc2F)N=C(c2ccccc2)c2ccccc21)N[C@H]1CC(=O)OC1O` (some centres undefined), the pIC50 at Falcipain 2B is 4.83; on Falcipain 2, 4.87. Besides, the outcome on Caspase-8 (Homo sapiens) and on Caspase-9 (Homo sapiens) was inactive.
Regarding `O=C(CN1C(=O)[C@@H](COC(=O)Nc2cccc3ccccc23)N=C(c2ccccc2)c2ccccc21)N[C@H]1CC(=O)OC1O` (some centres undefined), the pIC50 is 4.75 at Falcipain 2B and 4.95 at Falcipain 2. For the same molecule, the outcome at Caspase-8 (Homo sapiens) and at Caspase-9 (Homo sapiens) was inactive.
With `O=C(CN1C(=O)[C@@H](COC(=O)Nc2ccc(F)cc2)N=C(c2ccccc2)c2ccccc21)N[C@H]1CC(=O)OC1O` (some centres undefined), the pIC50 is 4.92 on Falcipain 2B and 4.79 on Falcipain 2. Further, the result on Caspase-8 (Homo sapiens) and on Caspase-9 (Homo sapiens) was inactive.
Take `CC(C)[C@H](NC(=O)OCc1ccccc1)C(=O)N[C@H](C=O)Cc1ccccc1` (Cbz-Val-Phe-aldehyde): the pIC50 at Falcipain 2B and on Falcipain 2 was 5.30 throughout. The outcome at Caspase-8 (Homo sapiens) and on Caspase-9 (Homo sapiens) was inactive.
On to `O=C(CN1C(=O)[C@@H](COC(=O)Nc2ccc(Cl)cc2)N=C(c2ccccc2)c2ccccc21)N[C@H]1CC(=O)OC1O` (some centres undefined), for which the results for the pIC50 on Falcipain 2B and at Falcipain 2 were 5.02 and 4.82, respectively. Also, the result on Caspase-8 (Homo sapiens) and at Caspase-9 (Homo sapiens) was inactive.
As for `O=C(CN1C(=O)[C@@H](COC(=O)Nc2ccc(Cl)cc2C(F)(F)F)N=C(c2ccccc2)c2ccccc21)N[C@H]1CC(=O)OC1O` (some centres undefined), the pIC50 on Falcipain 2B was 4.59; on Falcipain 2 it was 5.06. Besides, the result at Caspase-8 (Homo sapiens) and on Caspase-9 (Homo sapiens) was inactive.
For `COc1ccc(NC(=O)OC[C@H]2N=C(c3ccccc3)c3ccccc3N(CC(=O)N[C@H]3CC(=O)OC3O)C2=O)cc1` (some centres undefined), the pIC50 on Falcipain 2B was 4.85; on Falcipain 2, 5.06. Further, the outcome on Caspase-8 (Homo sapiens) and on Caspase-9 (Homo sapiens) was inactive.
